{"source": "ChEMBL document CHEMBL1125740", "about": "“Heterocyclic quinones. 17. A new in vivo active antineoplastic drug: 6,7-bis(1-aziridinyl)-4-[[3-(N,N-dimethylamino)propyl]amino]-5,8- quinazolinedione” (J Med Chem, 1991)", "key": {"P388 [1]": {"test_system": "P388", "experiment": "Compound was evaluated in vivo for antitumor activity after intraperitoneal administration against P388/L-PAM(14) for mortality range at an optimal dose of 0.25 mg/kg/injection at 1,4,7,11 day schedule.", "type": "functional, Mus musculus"}, "[2]": {"experiment": "Compound was evaluated in vivo for antitumor activity against Lewis Lung cercinoma after injecting the compound intravenously for median tumor burden", "type": "functional, Mus musculus", "how_it_was_run": "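Lewis lung carcinoma: 10^6 cells implanted im into C57Bl/6-derived hosts. Drug given iv on days 5, 9 and 13, 10 mice per group. Median tumor burden and weight nadir recorded. Survivors were killed on day 19, and their lungs were fixed in Fekete solution so that macroscopic metastases could be counted.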"}, "P388 [3]": {"test_system": "P388", "experiment": "Compound was evaluated in vivo for antitumor activity after intraperitoneal administration against P388 (1313) for tumor free survivors at an optimal dose of 1 mg/kg/injection on day 60", "type": "functional, Mus musculus"}, "L1210 [4]": {"test_system": "L1210", "experiment": "Compound was evaluated in vivo for antitumor activity after intraperitoneal administration against L1210(935) for tumor free survivors at an optimal dose of 0.5 mg/kg/injection at 1,4,7,11 day schedule.", "type": "functional, Mus musculus", "how_it_was_run": "(§1)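 L1210 leukemia, maintained in DBA/2 mice, was given ip as 10⁵ cells on day 0 to F1 hybrid or strain-of-origin mice over 18 g, in groups of 8. Dosing was ip from day 1, and mortality was checked daily. Median day of death counts dying mice only. %ILS = 100×(treated − control median day of death)/control median. Tumor-free survivors were counted on day 60. Weight change is g/mouse at nadir.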"}, "L1210 [5]": {"test_system": "L1210", "experiment": "Compound was evaluated in vivo for antitumor activity after intraperitoneal administration against L1210(935) for mortality range at an optimal dose of 0.125 mg/kg/injection at 1,4,7,11day schedule.", "type": "functional, Mus musculus", "how_it_was_run": "as §1"}, "P388 [6]": {"test_system": "P388", "experiment": "Compound was evaluated in vivo for antitumor activity after intraperitoneal administration against P388 (1313) for median day of death at an optimal dose of 0.25 mg/kg/injection", "type": "functional, Mus musculus"}, "B16 [7]": {"test_system": "B16", "experiment": "Compound was evaluated in vivo for antitumor activity against B16 melanoma after injecting the compound intravenously for change in body weight.", "type": "functional, Mus musculus", "how_it_was_run": "(§2)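 30-60 mg tumor fragments implanted sc by trocar on day 0 into C57Bl/6-derived hosts (B16) or C3H/He-derived hosts (16/C). Drug given iv on days 6, 9 and 13 (B16) or 6, 9 and 12 (16/C), 10 mice per group. Tumors measured by caliper. T/C % taken from median tumor burden of treated vs control groups on day 15 (B16) or day 14 (16/C). Body weight change per mouse recorded at nadir.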"}, "L1210 [8]": {"test_system": "L1210", "experiment": "Compound was evaluated in vivo for antitumor activity after intraperitoneal administration against L1210(935)for change in body weight at an optimal dose of 0.5 mg/kg/injection at 1,4,7,11day schedule.", "type": "functional, Mus musculus", "how_it_was_run": "as §1"}, "L1210 [9]": {"test_system": "L1210", "experiment": "Compound was evaluated in vivo for antitumor activity after intraperitoneal administration against L1210(935) for total dose at an optimal dose of 0.5 mg/kg/injection at 1 day schedule.", "type": "functional, Mus musculus", "how_it_was_run": "as §1"}, "P388 [10]": {"test_system": "P388", "experiment": "Compound was evaluated in vivo for antitumor activity after intraperitoneal administration against P388 (1303) for tumor free survivors at an optimal dose of 0.75 mg/kg/injection on day 60", "type": "functional, Mus musculus"}, "L1210 [11]": {"test_system": "L1210", "experiment": "Compound was evaluated in vivo for antitumor activity after intraperitoneal administration against L1210(935) for median day of death at an optimal dose of 0.1 mg/kg/injection at 1-4 day schedule.", "type": "functional, Mus musculus", "how_it_was_run": "as §1"}, "L1210 [12]": {"test_system": "L1210", "experiment": "Compound was evaluated in vivo for antitumor activity after intraperitoneal administration against L1210(935)for change in body weight at an optimal dose of 0.25 mg/kg/injection at 1,4,7,11day schedule.", "type": "functional, Mus musculus", "how_it_was_run": "as §1"}, "[13]": {"experiment": "Compound was evaluated in vivo for antitumor activity against colon adenocarcinoma 38 after injecting the compound intravenously for optimal dose", "type": "functional, Mus musculus"}, "P388 [14]": {"test_system": "P388", "experiment": "Compound was evaluated in vivo for antitumor activity after intraperitoneal administration against P388 (1313) for mortality range at an optimal dose of 0.4 mg/kg/injection", "type": "functional, Mus musculus"}, "L1210 [15]": {"test_system": "L1210", "experiment": "Compound was evaluated in vivo for antitumor activity after intraperitoneal administration against L1210(935)for % increase in life span at an optimal dose of 0.5 mg/kg/injection at 1,4,7,11day schedule.", "type": "functional", "conditions": "Mus musculus, L1210, ip", "how_it_was_run": "as §1"}, "L1210 [16]": {"test_system": "L1210", "experiment": "Compound was evaluated in vivo for antitumor activity after intraperitoneal administration against L1210(935) for median day of death at an optimal dose of 0.25 mg/kg/injection at 1,4,7,11day schedule.", "type": "functional, Mus musculus", "how_it_was_run": "as §1"}, "[17]": {"experiment": "Compound was evaluated in vivo for antitumor activity against mammary adenocarcinoma 16/C after injecting the compound intravenously for toxicity related death.", "type": "functional, Mus musculus", "how_it_was_run": "as §2"}, "[18]": {"experiment": "Compound was evaluated in vivo for antitumor activity against colon adenocarcinoma 38 after injecting the compound intravenously for percent T/C (value in parentheses indicates the day of evaluation)", "type": "functional, Mus musculus"}, "P388 [19]": {"test_system": "P388", "experiment": "Compound was evaluated in vivo for antitumor activity after intraperitoneal administration against P388/L-PAM(14) for total dose at an optimal dose of 0.25 mg/kg/injection at 1,4,7,11 day schedule.", "type": "functional, Mus musculus"}, "P388 [20]": {"test_system": "P388", "experiment": "Compound was evaluated in vivo for antitumor activity after intraperitoneal administration against P388 (1313) for change in body weight at an optimal dose of 0.25 mg/kg/injection", "type": "functional, Mus musculus"}, "P388 [21]": {"test_system": "P388", "experiment": "Compound was evaluated in vivo for antitumor activity after intraperitoneal administration against P388 (1313) for % increase in life span at an optimal dose of 1 mg/kg/injection", "type": "functional", "conditions": "Mus musculus, P388, ip"}, "P388 [22]": {"test_system": "P388", "experiment": "Compound was evaluated in vivo for antitumor activity after intraperitoneal administration against P388 (1313) for mortality range at an optimal dose of 1 mg/kg/injection", "type": "functional, Mus musculus"}, "P388 [23]": {"test_system": "P388", "experiment": "Compound was evaluated in vivo for antitumor activity after intraperitoneal administration against P388/L-PAM(14) for mortality range at an optimal dose of 0.4 mg/kg/injection at 1,2,3,4 day schedule.", "type": "functional, Mus musculus"}, "B16 [24]": {"test_system": "B16", "experiment": "Compound was evaluated in vivo for antitumor activity against B16 melanoma 1 after injecting the compound intravenously for total dose.", "type": "functional, Mus musculus"}, "[25]": {"experiment": "Compound was evaluated in vivo for antitumor activity against mammary adenocarcinoma 16/C after injecting the compound intravenously for percent T/C", "type": "functional, Mus musculus", "how_it_was_run": "as §2"}, "[26]": {"experiment": "Compound was evaluated in vivo for antitumor activity against colon adenocarcinoma 38 after injecting the compound intravenously for median tumor burden", "type": "functional, Mus musculus"}, "B16 [27]": {"test_system": "B16", "experiment": "Compound was evaluated in vivo for antitumor activity against B16 melanoma 1 after injecting the compound intravenously for toxicity related death.", "type": "functional, Mus musculus"}, "P388 [28]": {"test_system": "P388", "experiment": "Compound was evaluated in vivo for antitumor activity after intraperitoneal administration against P388 (1313) for tumor free survivors at an optimal dose of 0.4 mg/kg/injection", "type": "functional, Mus musculus"}, "P388 [29]": {"test_system": "P388", "experiment": "Compound was evaluated in vivo for antitumor activity after intraperitoneal administration against P388 (1313) for median day of death at an optimal dose of 1 mg/kg/injection", "type": "functional, Mus musculus"}, "L1210 [30]": {"test_system": "L1210", "experiment": "Compound was evaluated in vivo for antitumor activity after intraperitoneal administration against L1210(935) for median day of death at an optimal dose of 0.125 mg/kg/injection at 1,4,7,11day schedule.", "type": "functional, Mus musculus", "how_it_was_run": "as §1"}, "P388 [31]": {"test_system": "P388", "experiment": "Compound was evaluated in vivo for antitumor activity after intraperitoneal administration against P388 (1313) for % increase in life span at an optimal dose of 0.4 mg/kg/injection", "type": "functional", "conditions": "Mus musculus, P388, ip"}, "P388 [32]": {"test_system": "P388", "experiment": "Compound was evaluated in vivo for antitumor activity after intraperitoneal administration against P388/L-PAM(14) for tumor free survivors at an optimal dose of 0.25 mg/kg/injection at 1,4,7,11 day schedule.", "type": "functional, Mus musculus"}}, "note": "“And” between values parts separate entries of the source, which are not always exact repeats. Identical values can stand only once."}
{"smiles": "CN(C)CCCNc1ncnc2c1C(=O)C(N1CC1)=C(N1CC1)C2=O", "values": [{"measurement": "Mortality", "setting": "P388 [1]", "result": 20, "unit": "days"}, {"measurement": "Tumor burden", "setting": "[2]", "result": "7717 mg and 7748 mg"}, {"measurement": "Survivors", "setting": "P388 [3]", "result": 0}, {"measurement": "Survivors", "setting": "L1210 [4]", "result": 1}, {"measurement": "Mortality", "setting": "L1210 [5]", "result": 14, "unit": "days"}, {"measurement": "Median day of death", "setting": "P388 [6]", "result": 19}, {"measurement": "Change in body weight", "setting": "B16 [7]", "result": "0.9 g mouse-1 and 0.8 g mouse-1"}, {"measurement": "Change in body weight", "setting": "L1210 [8]", "result": 1.1, "unit": "g mouse-1"}, {"measurement": "Total dose", "setting": "L1210 [9]", "result": 0.5, "unit": "mg/kg"}, {"measurement": "Survivors", "setting": "P388 [10]", "result": 0}, {"measurement": "Median day of death", "setting": "L1210 [11]", "result": 14}, {"measurement": "Change in body weight", "setting": "L1210 [12]", "result": 1.6, "unit": "g mouse-1"}, {"measurement": "Optimal dose", "setting": "[13]", "result": 0.25, "unit": "mg/kg"}, {"measurement": "Mortality", "setting": "P388 [14]", "result": 39, "unit": "days"}, {"measurement": "ILS at 0.5 mg/kg", "setting": "L1210 [15]", "result": 27, "unit": "%"}, {"measurement": "Median day of death", "setting": "L1210 [16]", "result": 13}, {"measurement": "Toxicity", "setting": "[17]", "result": 0}, {"measurement": "Toxicity related death", "setting": "[17]", "result": 0}, {"measurement": "T/C", "setting": "[18]", "result": 102, "unit": "%"}, {"measurement": "Total dose", "setting": "P388 [19]", "result": 1, "unit": "mg/kg"}, {"measurement": "Change in body weight", "setting": "P388 [20]", "result": 2.4, "unit": "g mouse-1"}, {"measurement": "ILS at 1 mg/kg", "setting": "P388 [21]", "result": 70, "unit": "%"}, {"measurement": "Mortality", "setting": "P388 [22]", "result": 24, "unit": "days"}, {"measurement": "Mortality", "setting": "P388 [23]", "result": 27, "unit": "days"}, {"measurement": "Total dose", "setting": "B16 [24]", "result": 1.8, "unit": "mg/kg"}, {"measurement": "T/C", "setting": "[25]", "result": "48% and 68%"}, {"measurement": "Tumor burden", "setting": "[26]", "result": 416}, {"measurement": "Toxicity", "setting": "B16 [27]", "result": 0}, {"measurement": "Survivors", "setting": "P388 [28]", "result": 1}, {"measurement": "Median day of death", "setting": "P388 [29]", "result": 19}, {"measurement": "Median day of death", "setting": "L1210 [30]", "result": 13}, {"measurement": "ILS at 0.4 mg/kg", "setting": "P388 [31]", "result": 91, "unit": "%"}, {"measurement": "Survivors", "setting": "P388 [32]", "result": 0}]}
